Assay [1] in a line: Ratio of Kapp(NMS)/Kapp(OXO-M). A digest of the protocol: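 Ratio of Kapp values from displacement of [3H]NMS (0.01–1.0 nM, 60 min, 30 °C) and of [3H]oxotremorine-M (0.2-5 nM, HEPES pH 7.4, 40 min, 30 °C) in rat cortical membranes; 2 μM atropine nonspecific; each Kapp occupancy-corrected geometric mean of ≥3 determinations.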
Assay [2] deals with T1, Muscarinic acetylcholine receptor (Rattus norvegicus) (UniProt P08482+P08483+P08485+P08911+P10980). The assay can be described thus: In vitro ability to displace [3H]oxotremorine-M from the muscarinic receptor in rat cerebral cortical membranes. The class given is cell membranes. The gist of the method:
(§1)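 Rat cortical P2 membranes washed and resuspended 1/100 (wet w/v) in 20 mM HEPES pH 7.4. [3H]oxotremorine-M at 0.2-5 nM, nonspecific binding with 2 μM atropine; 40 min at 30 °C; filtration on polyethyleneimine-presoaked GF/C filters, saline wash, scintillation counting. Kapp corrected for ligand occupancy; four concentrations in triplicate; geometric mean of ≥3 determinations.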

The target of assay [3] is T1, Muscarinic acetylcholine receptor (Rattus norvegicus). The assay can be described thus: In vitro ability to displace [3H]N-methylscopolamine from the muscarinic receptor in rat cerebral cortical membranes. In kind it is cell membranes. The gist of the method: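 Rat (250-300 g) cerebral cortex crude synaptosomal-mitochondrial membranes (sucrose homogenate, 1000g then 17000g spins). [3H]NMS at 0.01–1.0 nM, nonspecific binding with 2 μM atropine; 60 min at 30 °C; GF/B filtration, saline rinses, scintillation counting. Kapp corrected for ligand occupancy; four concentrations in triplicate; geometric mean of ≥3 separate determinations.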

For assay [4], the target named is T2, Muscarinic acetylcholine receptor M1 (Rattus norvegicus) (UniProt P08482).
T2 sequence (whole entry): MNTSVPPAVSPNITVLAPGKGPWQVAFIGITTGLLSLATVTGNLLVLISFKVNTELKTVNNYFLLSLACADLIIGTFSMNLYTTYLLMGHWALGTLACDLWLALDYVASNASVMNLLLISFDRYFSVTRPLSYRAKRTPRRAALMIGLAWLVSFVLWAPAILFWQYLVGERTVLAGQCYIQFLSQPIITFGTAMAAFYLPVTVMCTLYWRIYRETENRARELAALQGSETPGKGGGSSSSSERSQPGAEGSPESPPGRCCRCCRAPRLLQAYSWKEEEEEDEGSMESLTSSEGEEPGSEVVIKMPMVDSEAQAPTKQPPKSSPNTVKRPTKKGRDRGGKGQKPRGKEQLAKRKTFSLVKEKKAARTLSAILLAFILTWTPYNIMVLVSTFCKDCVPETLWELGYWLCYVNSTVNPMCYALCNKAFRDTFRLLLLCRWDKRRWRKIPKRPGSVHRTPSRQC
The assay can be described thus: In vitro evaluation for the relative maximum against Muscarinic M1 receptor compare to muscarine. The class given is functional. A digest of the protocol:
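Maximum depolarizing response determined by raising agonist concentration until plateau, expressed relative to muscarine; responses related to a reference depolarization set at 1.0; ganglia each from a different rat.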

For assay [5], the target named is T1, Muscarinic acetylcholine receptor (Rattus norvegicus). The assay can be described thus: In vitro ability to displace muscarinic agonist [3H]oxotremorine-M from high affinity state of the receptor in rat cerebral cortical membranes. The class given is cell membranes. The settings on record: Membrane. A digest of the protocol: as §1
In assay [6] the target is T3, Muscarinic acetylcholine receptor M2 (Homo sapiens) (UniProt P08172).
T3 sequence (whole entry): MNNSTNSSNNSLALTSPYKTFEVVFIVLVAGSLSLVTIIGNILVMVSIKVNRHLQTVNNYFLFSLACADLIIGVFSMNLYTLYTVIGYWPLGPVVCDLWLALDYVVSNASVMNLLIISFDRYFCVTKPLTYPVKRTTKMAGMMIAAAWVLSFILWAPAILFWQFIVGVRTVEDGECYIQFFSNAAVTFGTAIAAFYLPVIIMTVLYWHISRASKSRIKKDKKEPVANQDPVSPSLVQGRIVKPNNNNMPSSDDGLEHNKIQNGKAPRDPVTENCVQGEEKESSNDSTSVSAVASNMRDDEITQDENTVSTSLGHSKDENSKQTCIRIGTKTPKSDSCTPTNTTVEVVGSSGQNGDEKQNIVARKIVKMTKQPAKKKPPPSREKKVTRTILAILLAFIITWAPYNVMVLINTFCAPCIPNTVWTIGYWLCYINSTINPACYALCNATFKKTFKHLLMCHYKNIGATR
The experiment in a line: In Vitro evaluation for the relative maximum against Muscarinic M2 receptor compare to carbachol. The class given is functional. The settings on record: Cavia porcellus. The gist of the method:
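Guinea pig paired atria (male, 300-400 g) in Krebs bicarbonate with 22 mM glucose, 1 g tension, electrically paced (3-4 Hz, 2-3 ms); noncumulative dose-response curves to maximum negative chronotropic effect, ≥45 min apart; maximum response expressed relative to that of carbachol.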

The target of assay [7] is Muscarinic acetylcholine receptor M3 (Cavia porcellus) (UniProt Q8VH26). The experiment in a line: In vitro evaluation for the relative maximum against Muscarinic M3 receptor compare to carbachol. The class given is functional. The gist of the method:
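Guinea pig ileum longitudinal muscle-myenteric plexus (male, 300-400 g), 1 g tension, Krebs bicarbonate at 37 °C; isometric tension change measured to peak; maximum response expressed as percentage of that to 1 μM carbachol.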

Assay [8] deals with Muscarinic acetylcholine receptor M3 (Cavia porcellus, UniProt Q8VH26). The assay can be described thus: In vitro contraction of guinea pig myenteric plexus preparation (mediated by Muscarinic M3 receptor). In kind it is functional. The gist of the method:
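Distal ileum longitudinal muscle-myenteric plexus strips from male guinea pigs (300-400 g) under 1 g tension in 3 mL Krebs bicarbonate, 37 °C, equilibrated ≥60 min. Isometric contraction read for ≥30 s to clear peak, ≥45 min between compounds; responses as % of 1 μM carbachol maximum. EC50 by nonlinear iterative curve fitting; geometric mean of at least four determinations.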

In assay [9] the target is T4, Muscarinic acetylcholine receptor M2 (Homo sapiens, UniProt P08172).
T4 sequence (P08172 whole entry): T3 sequence (whole entry)
The assay can be described thus: In vitro negative chronotropic effect on electrically driven guinea pig atria(mediated by Muscarinic M2 receptor). Particulars: target entry is the homologue from another species. In kind it is functional, Cavia porcellus. The gist of the method: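 Paired atria from male guinea pigs (300-400 g) under 1 g tension in Krebs bicarbonate with 22 mM glucose, paced by field stimulation (3-4 Hz, 2-3 ms). After 60 min equilibration, noncumulative dose-response curves for negative chronotropy, each application held to maximum effect; ≥45 min between curves. EC50 from geometric mean of at least two determinations.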

Assay [10] has as its target T5, Muscarinic acetylcholine receptor M1 (Rattus norvegicus, UniProt P08482).
T5 sequence (P08482 whole entry): T2 sequence (whole entry)
The assay can be described thus: Compound was tested in vitro for depolarizing response on the rat superior cervical ganglion (mediated by Muscarinic M1 receptor). In kind it is functional, tissue-based. The gist of the method:
(§2)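 Responses related to a reference depolarizing response set at 1.0. Agonist concentration raised until response levelled off; EC50 taken as concentration giving half-maximum; at least two determinations, each ganglion from a different rat.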

Assay [11] deals with T5, Muscarinic acetylcholine receptor M1. The assay can be described thus: Compound was tested in vitro for depolarizing response on the rat superior cervical ganglion (mediated by Muscarinic M1 receptor. The class given is functional, tissue-based. The gist of the method:
as §2

Chain of Muscarinic acetylcholine receptor M3 (Q8VH26 whole entry): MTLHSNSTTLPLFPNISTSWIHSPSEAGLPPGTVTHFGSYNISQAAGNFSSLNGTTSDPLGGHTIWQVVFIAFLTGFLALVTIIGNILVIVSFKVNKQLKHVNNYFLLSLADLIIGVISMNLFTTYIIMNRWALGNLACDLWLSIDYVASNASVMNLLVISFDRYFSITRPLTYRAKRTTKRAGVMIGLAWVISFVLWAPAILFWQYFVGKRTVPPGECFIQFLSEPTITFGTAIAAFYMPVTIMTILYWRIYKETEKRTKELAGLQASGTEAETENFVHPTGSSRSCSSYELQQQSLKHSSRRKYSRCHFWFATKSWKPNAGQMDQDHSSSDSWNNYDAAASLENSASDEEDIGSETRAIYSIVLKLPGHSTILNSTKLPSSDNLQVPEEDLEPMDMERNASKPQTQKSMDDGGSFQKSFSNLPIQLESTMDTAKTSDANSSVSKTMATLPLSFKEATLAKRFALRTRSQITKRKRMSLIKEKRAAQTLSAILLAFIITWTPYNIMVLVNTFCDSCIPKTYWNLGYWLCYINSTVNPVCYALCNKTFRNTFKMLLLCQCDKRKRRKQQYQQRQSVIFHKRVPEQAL
Chain of Muscarinic acetylcholine receptor M3 (Cavia porcellus) (Q8VH26 1-587): as the sequence (Q8VH26 whole entry) above

Regarding `C[N+](C)(C)CCOC(N)=O`, the Ratio in assay [1] was found to be 4500. Besides, the results for the K app in [2] and in assay [3] were 4.9 nM and 22000 nM, respectively.
For the compound `Cc1noc([C@@H]2CN3CC[C@@H]2C3)n1`, the Ratio in assay [1] was found to be 1200. The RM in [4] stood at 1.16; in [6] it was 0.94; in [7] it was 0.97. Besides, the K app in assay [5] is 0.32 nM; in assay [3] it was 370 nM. Further, the EC50 (as a rule, the concentration at which the effect is half-maximal) in assay [8] was determined as 2.4 nM; in assay [9], 3.3 nM; in [10], 7 nM.
As for `Cc1noc([C@H]2CN3CC[C@H]2C3)n1`, in assay [1], the Ratio came to 1200. Further, the values for the RM in [4], in [6] and in assay [7] were 0.94, 0.91 and 0.91, respectively. For the same compound, the K app in assay [2] amounted to 0.027 nM; in assay [3], 32 nM. The figures for the EC50 in assay [8], in assay [9] and in [10] were 0.045 nM, 0.039 nM and 2.4 nM, respectively.
`Cc1noc([C@H]2CN3CC[C@@H]2C3)n1`: in [1], the Ratio turned out to be 1400. For the same compound, the RM came to 0.76 in assay [4], 0.96 in assay [6] and 0.93 in [7]. Also, the K app stood at 1.6 nM in assay [2] and 2200 nM in assay [3]. Moreover, the EC50 in assay [8] is 16 nM; in [9] it was 19 nM; in assay [11] it was 90 nM.

Source of the values: ChEMBL document CHEMBL1125396, “Synthesis and in vitro biological profile of all four isomers of the potent muscarinic agonist 3-(3-methyl-1,2,4-oxadiazol-5-yl)-1-azabicyclo[2.2.1]heptane” (J Med Chem, 1992).
